# Runt-SMMHC FRET – inhibitors of RUNX1 Runt–CBFb-SMMHC binding, primary screen, biochemical, FRET, Cerulean-Runt, Venus-CBFb-SMMHC, uHTS; inhibition, % at 20 µM; 220,000 compounds, 0.74% hits; AID 1434, 2008; Cerulean-Runt/Venus-CBFb-SMMHC FRET ratio 530/480, 1 h; Runt-related transcription factor 1 (Homo sapiens) + Core-binding factor subunit beta …;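 active = mean inhibition across duplicate retests at 20 µM reaching about 50%, limit read from the data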;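 note: 0% = DMSO wells and 100% = wells with excess untagged CBFb-SMMHC; inhibitors lower the FRET ratio by blocking Runt binding to CBFb-SMMHC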
# Runt-CBFb FRET – inhibitors of RUNX1 Runt–CBFb binding, primary screen, biochemical, FRET, Cerulean-Runt, Venus-CBFb, uHTS; Runt-related transcription factor 1 (Homo sapiens) + Core-binding factor subunit beta …; Cerulean-Runt/Venus-CBFb FRET ratio 530/480, 1 h; inhibition, % at 20 µM; 220,000 compounds, 0.46% hits; AID 1496, 2009;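 active = inhibition over about 50% at 20 µM in the single-dose screen, limit read from the data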;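 note: 0% = DMSO wells and 100% = excess unlabeled CBFb competitor control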
#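 Assay system: Cerulean-Runt domain fusion protein, energy donor; Signal: fluorescence energy transfer, 422 nm excitation, 530/480 nm emission; Timing: 1 h compound exposure, room temperature; Control set: unlabeled CBFb; Medium: Tris buffer pH 7.5 with salts and BSA; Compound: single test concentration of 20 µM, 1% DMSO final; Probe or stimulus: Venus-CBFb 100 nM.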
# Hck-Nef inh – inhibitors of Nef-activated human Hck kinase, primary screen, biochemical, Z-Lyte FRET, 384-well, Hck-YEEI; 220,000 compounds, 0.68% hits; Recombinant Hck-YEEI plus Nef, Z-Lyte FRET kinase assay; inhibition, % at 20 µM; Tyrosine-protein kinase HCK (Homo sapiens), P08631;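 active = Hck-Nef kinase inhibition above about 50%, limit read from the data; inactive = inhibition below that limit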;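 note: 0% = DMSO with Hck plus Nef and 100% = Hck alone without Nef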
# Target sequence (P08631 whole entry, looked up): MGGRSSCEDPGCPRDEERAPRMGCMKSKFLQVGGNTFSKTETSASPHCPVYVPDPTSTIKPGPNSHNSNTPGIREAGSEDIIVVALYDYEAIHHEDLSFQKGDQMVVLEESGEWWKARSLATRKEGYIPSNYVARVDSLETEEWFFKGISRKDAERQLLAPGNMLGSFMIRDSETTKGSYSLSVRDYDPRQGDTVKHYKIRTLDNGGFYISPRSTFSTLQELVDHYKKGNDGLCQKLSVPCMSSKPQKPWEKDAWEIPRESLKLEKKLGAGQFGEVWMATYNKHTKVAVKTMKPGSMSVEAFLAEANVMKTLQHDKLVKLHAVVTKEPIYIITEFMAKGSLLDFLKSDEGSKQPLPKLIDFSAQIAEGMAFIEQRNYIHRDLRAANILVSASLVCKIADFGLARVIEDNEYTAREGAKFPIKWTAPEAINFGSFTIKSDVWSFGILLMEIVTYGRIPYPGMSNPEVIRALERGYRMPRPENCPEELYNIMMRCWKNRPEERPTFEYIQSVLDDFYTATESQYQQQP
# RanGTP-Impb inh – inhibitors of RanGTP-importin-beta interaction, primary screen, biochemical, FRET, CFP-Ran, YFP-importin-beta, homogeneous. Ran GTPase (GTP-bound) - importin-beta complex. cell-free CFP-Ran/YFP-importin-beta FRET ratio. inhibition, % (test concentration not listed). 300,000 compounds, 1.1% hits;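 active = more than half of the replicate wells show a fall in the fluorescence ratio signal beyond about 16%, limit read from the data, passing the limit was not always enough; inconclusive = exactly half of the replicate wells pass the set limit; inactive = fewer than half of replicates pass the limit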;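 note: 0% = DMSO wells and 100% = Ran loaded with GDP instead of GTP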
# Tb hexokinase – Trypanosoma brucei hexokinase 1 inhibitors, primary screen, biochemical, G6PDH-coupled NADH absorbance, MLSCN library. recombinant TbHK1, G6PDH-coupled NADH A340. inhibition, % at 10 µM. 220,000 compounds, 0.11% hits. AID 1430, 2008;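 active = inhibition of 50% or more in the single-dose primary screen; inactive = inhibition below 50%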
# Starred values were filed as active, the others as inactive; ? = inconclusive; . = no result given; ! = a repeat was not active. Only some compounds are listed: those with a hit (about 1.9% of all), similar ones and a draw of the others.
SMILES,Runt-SMMHC FRET,Runt-CBFb FRET,Hck-Nef inh,RanGTP-Impb inh,Tb hexokinase
O=c1cc(N2CCOCC2)[nH]c(=O)n1-c1ccc(Cl)cc1,1,0,0,11,0
Cc1ccc(OCC(=O)Nc2ccc3c(c2)C(=O)N(CCC(=O)O)C3=O)cc1,.,.,.,1,.
N=c1c(C(=O)NCC2CCCO2)cc2c(=O)n3ccccc3nc2n1Cc1ccc(Cl)cc1 (stereo not drawn),.,.,.,180*,.
O=c1[nH]cc(NCCc2ccccc2)c(=O)[nH]1,16,9,29,43*,1
CC(=O)Nc1c(S(=O)(=O)c2ccccc2)c2nc3ccccc3nc2n1Cc1ccccc1,73*,20,6,23*,-2
COc1cc2[nH]c(Cl)c([N+](=O)[O-])c2cc1OC,36,4,22,19*,-38
N#Cc1c(N)n(CCOC(=O)c2cccc(Br)c2)c2nc3ccccc3nc12,51*,26,1,?,-3
Cc1ccc(Cn2c(=N)c(S(=O)(=O)c3ccc(Br)cc3)cc3c(=O)n4ccccc4nc32)cc1,.,.,.,3,.
CN1CCc2c(sc(NC(=O)C3CCCN3S(=O)(=O)c3ccc(Cl)s3)c2C(N)=O)C1 (stereo not drawn),.,.,.,164*,.
COc1ccc(Br)cc1C1NC(=O)c2c(sc3c2CCN(C)C3)N1 (stereo not drawn),65*,113*,.,.,.
Cc1ccc(S(=O)(=O)NC(C(=O)Oc2ccc3c(C)c(Cl)c(=O)oc3c2)c2ccccc2)cc1 (stereo not drawn),59*,64*,88*,72*,-17
CCC(C)NC(=O)CC(C)C (stereo not drawn),0,2,17,1,-4
CN1CCC2(CC1)C1CN(C)CC=C1C(C#N)=C(N)C2(C#N)C#N (stereo not drawn),75*,71*!,8,43*,-5
Cc1ccc(S(=O)(=O)N[C@H](C(=O)Oc2ccc3c(C(F)(F)F)cc(=O)oc3c2)c2ccccc2)cc1,78*,11,-1,33*,-9
N=c1oc2ccccc2cc1-c1nc(-c2ccccc2)cs1,-160,-60,-1,44*,1
COc1cc2ncnc(NCCc3ccccc3)c2cc1OC,-5,1,59*,1,-1
CCOC(=O)/C=C1\SCC(=O)N1CC(=O)NC(c1ccccc1)c1ccccc1,0,-5,3,-3,31
O=C(CN(Cc1ccccc1)S(=O)(=O)c1ccc2c(c1)OCCO2)Nc1ccc2c(c1)OCCO2,18,2,0,-3,-5
Cc1nc2nc(-c3ccc(F)cc3)cn2nc1C,.,.,.,95*,.
O=C(Nc1nnc(S(=O)(=O)N2CCN(c3ccc(F)cc3)CC2)s1)c1ccco1,.,.,.,0,.
CC(=O)N1CCc2c(sc(NC(=O)CS(=O)(=O)c3ccc(F)cc3)c2C#N)C1,.,.,.,2,.
COc1ccc(N2CSC3=C(C#N)C(c4cccc(OC)c4OC)CC(=O)N3C2)cc1 (stereo not drawn),33,15,0,2,-22
Cc1ccc(CC(=O)Nc2ccc(S(=O)(=O)Nc3ncccn3)cc2)cc1,.,.,.,-1,.
COc1ccc(-c2cc(-c3nnc(-c4ccncc4)o3)c3ccccc3n2)cc1,70*,34,5,3,-4
O=C(CCN1C(=O)C2CC=CCC2C1=O)NC1CCCCC1 (stereo not drawn),.,.,.,6,.
SMILES,Runt-SMMHC FRET,Runt-CBFb FRET,Hck-Nef inh,RanGTP-Impb inh,Tb hexokinase
CC(=Nc1ccc(Br)cc1)c1sc2ccccc2c1O,81,9,8,49*,-5
N=c1c(S(=O)(=O)c2ccccc2)cc2c(=O)n3ccccc3nc2n1CC1CCCO1 (stereo not drawn),61*,105*,15,.,-12
O=S(=O)(Nc1ccc(-c2nc3cccnc3s2)cc1)c1cccs1,145*,91*,116*,10,-60
CC(c1nccs1)N(C)C(=O)CCc1nnc(Cc2c[nH]c3ccccc23)o1 (stereo not drawn),-2,-1,28,2,6
Cc1ccc(C)c(N2CCN(S(=O)(=O)c3ccc4c(c3)NC(=O)CC(=O)N4)CC2)c1,.,.,.,6,.
CCOCCCn1c(=NC(C)=O)c(C#N)cc2c(=O)n3ccccc3nc21,88*,28,96*,123*,-22
COc1ccc(C(C)=O)cc1CSc1nnc(Nc2ccccc2)s1,4,-1,1,-4,23

# Source: PubChem
